Compound activity from PubChem.
Rows were chosen to be rich in hits. Some 4.9% of all compounds tested hit in one or more screens of this group.
HSF1 inhib: HSF1 inhibition | activity change, negative = inhibition, % at 7.5 µM (by protocol) | NIH3T3-HGL HSE-luciferase, MG132-induced, luminescence 8 h; hits give low values | AID 2098 | 0.77% of 300,000 active;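 active = more than half of replicate wells show activity change below -50%, luminescence cut by over half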;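 also: luciferase reports HSF-1 transcriptional activity via heat shock element; 0% = median of DMSO wells and -100% = zero luminescence signal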
Lipid droplet: hepatic lipid droplet formation modulation. AID 1656. inhibition, % at 6.5 µM. AML12 mouse hepatocytes, oleate lipid droplets, BODIPY imaging. 0.4% of 240,000 active;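 active = lipid droplet intensity inhibited by at least 50%, with more than 500 cells counted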
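material = mouse AML12 hepatocyte cell line, fixed after treatment | also added = 100 µM oleic acid challenge | doses = compound at 6.5 µM only | schedule = overnight exposure | technique = Image-based BODIPY and DAPI two-channel analysis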
CHT allo act: allosteric activators of human choline transporter CHT | Q9GZV3 | CHT-expressing cells, membrane potential dye, choline EC20; hits give high values; LV-AA mutant CHT in HEK293 cells | B-score at 10 µM | 0.49% of 310,000 active | AID 488977;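 active = initial fluorescence not abnormally high and integrated response B-score, plate-corrected, over 3 SD above library mean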
CHT block: inhibitors of human choline transporter CHT; Q9GZV3; CHT-expressing cells, membrane potential dye, choline response; hits give low values; B-score at 10 µM; 0.86% of 310,000 active; AID 488975;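 active = B-score over 3 SD under the library average, and starting fluorescence ratio not unusually high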;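 also: choline stimulus applied at its EC90 after an EC20 pre-addition; B-score computed on integrated fluorescence ratio after choline addition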
PHOSPHO1 inh: inhibitors of human PHOSPHO1 phosphatase. Q8TCT1. 1.1% of 290,000 active. recombinant PHOSPHO1, absorbance phosphatase assay. AID 1565. inhibition, % at 13.3 µM; in the data active = inhibition above about 60%
Target sequence (Q8TCT1 whole entry, looked up): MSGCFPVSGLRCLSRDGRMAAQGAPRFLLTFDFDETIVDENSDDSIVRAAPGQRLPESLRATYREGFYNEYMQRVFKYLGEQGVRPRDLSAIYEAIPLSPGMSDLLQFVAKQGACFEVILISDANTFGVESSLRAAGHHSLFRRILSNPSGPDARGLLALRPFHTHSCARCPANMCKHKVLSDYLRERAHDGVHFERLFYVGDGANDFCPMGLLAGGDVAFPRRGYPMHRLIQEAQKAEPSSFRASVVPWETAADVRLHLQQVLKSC
HSF1 activator: increases HSF-1 driven luciferase reporter signal | NIH3T3-HGL HSF-1 luciferase reporter, MG132, 8 h; 100% = twice DMSO control signal | activation, % at 9 µM | 1.7% of 300,000 active | AID 504408;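 active = mean replicate activation of at least 50% with a set share of replicates each reaching 50%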;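 also: 0% = median of the neutral control wells and 100% = twice that signal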
* hit, by the source's call.

What do the screens show for `CCc1nnc(NS(=O)(=O)c2ccc(NCc3cc(Br)ccc3O)cc2)s1`?
HSF1 inhib: -4; Lipid droplet: -5; CHT allo act: inactive; CHT block: inactive; PHOSPHO1 inh: 38; HSF1 activator: -7

How did c1ccc(-c2nc(N3CCCCCC3)c3ccccc3n2)nc1 do in these assays?
HSF1 inhib: -6; CHT allo act: inactive; CHT block: inactive; PHOSPHO1 inh: 2; HSF1 activator: -11

How did CCOC(=O)c1sc(=NC(=O)c2ccccc2)n(C)c1C do in these assays?
HSF1 inhib: 14; Lipid droplet: -3; CHT allo act: inactive; CHT block: inactive; PHOSPHO1 inh: 1; HSF1 activator: 61*

How did Cc1ccc(CN(C)C(=O)c2cc(COc3ccc(F)cc3Cl)on2)o1 do in these assays?
HSF1 inhib: 10; Lipid droplet: -5; CHT allo act: inactive; CHT block: inactive; PHOSPHO1 inh: 43; HSF1 activator: 54*

What do the screens show for `Cc1ccc(C)c(OCCCC(=O)Nc2ccccc2C(N)=O)c1`?
HSF1 inhib: -1; Lipid droplet: 16; CHT allo act: inactive; CHT block: inactive; PHOSPHO1 inh: 34; HSF1 activator: 16

How did Cc1ccccc1Oc1cc(NC(=O)Cn2cnc([N+](=O)[O-])c2)cc([N+](=O)[O-])c1 do in these assays?
HSF1 inhib: 28; Lipid droplet: 0; CHT allo act: inactive; CHT block: inactive; PHOSPHO1 inh: 27; HSF1 activator: 75*

Results for N/C(=N\OC(=O)/C=C/c1ccccc1Cl)c1cccnc1 ?
HSF1 inhib: 37; Lipid droplet: -6; CHT allo act: inactive; CHT block: inactive; PHOSPHO1 inh: 24; HSF1 activator: 57*

Results for C[C@H]1CC[C@H]2C(=O)N3[C@H](c4ccccc4Br)[C@@H](C)CC[C@H]3C(=O)N2[C@@H]1c1ccccc1Br ?
HSF1 inhib: 14; Lipid droplet: -24; CHT allo act: 8.1*; CHT block: inactive; PHOSPHO1 inh: 6; HSF1 activator: 4

How did O=C(Nc1cccnc1)c1ccc(COc2cc(Cl)ccc2Cl)o1 do in these assays?
HSF1 inhib: 11; CHT allo act: inactive; CHT block: inactive; PHOSPHO1 inh: 42; HSF1 activator: 12

How did COC(=O)[C@H]1[C@H]2C[C@@H]3c4[nH]c5cc(OC)ccc5c4CCN3C[C@H]2C[C@@H](OC(=O)c2ccc(N)cc2)[C@@H]1OC do in these assays?
HSF1 inhib: -55*; Lipid droplet: -6; CHT allo act: inactive; CHT block: inactive; PHOSPHO1 inh: 20; HSF1 activator: -64

How did Cc1ccc(-n2c(Cc3cccn3C)nnc2SCC(=O)NCc2ccco2)cc1 do in these assays?
HSF1 inhib: -3; CHT allo act: inactive; CHT block: inactive; PHOSPHO1 inh: 78*; HSF1 activator: 3

Results for CCn1c(N2CCN(CC(=O)c3c(C)n(C)c4ccccc34)CC2)nc2c1c(=O)[nH]c(=O)n2C ?
HSF1 inhib: 0; CHT allo act: inactive; CHT block: inactive; PHOSPHO1 inh: 92*; HSF1 activator: -7

What do the screens show for `COc1ccc2c(c1OC)C(=O)OC2Nc1ccc(S(=O)(=O)N=C(N)N)cc1` (stereo not given)?
HSF1 inhib: -60*; Lipid droplet: -1; CHT allo act: inactive; CHT block: inactive; PHOSPHO1 inh: 23; HSF1 activator: -69

How did CNC(=O)C(Sc1nc(C)nc2c1oc1ccccc12)C(C)=O (stereo not given) do in these assays?
HSF1 inhib: 4; CHT allo act: inactive; CHT block: inactive; PHOSPHO1 inh: 88*; HSF1 activator: -5

Results for CCCC1(c2ccccc2)NC(=O)N(CC(=O)c2[nH]c(C)c(C(=O)OCC)c2C)C1=O (stereo not given) ?
HSF1 inhib: 2; CHT allo act: inactive; CHT block: -9.8*; PHOSPHO1 inh: 28; HSF1 activator: 7

Results for Cc1cc(NC(=O)CSc2nnc(Nc3ccccc3C)s2)no1 ?
HSF1 inhib: -4; Lipid droplet: -5; CHT allo act: inactive; CHT block: inactive; PHOSPHO1 inh: -28; HSF1 activator: 7

What do the screens show for `Cc1ccc(C(=O)/C=C/c2ccc(-c3ccccc3[N+](=O)[O-])o2)cc1`?
HSF1 inhib: 2; Lipid droplet: 0; CHT allo act: inactive; CHT block: inactive; PHOSPHO1 inh: 53; HSF1 activator: -1

How did CCOC(=O)c1oc2ccc(CNC3CCCCC3)c(Cl)c2c1C do in these assays?
HSF1 inhib: 4; Lipid droplet: -20; CHT allo act: inactive; CHT block: inactive; PHOSPHO1 inh: -13; HSF1 activator: 4

How did CCn1nc(C(=O)OCC(=O)N(CC(C)C)c2c(N)n(Cc3ccccc3)c(=O)[nH]c2=O)c2ccccc2c1=O do in these assays?
HSF1 inhib: -10; CHT allo act: inactive; CHT block: inactive; HSF1 activator: -13

Results for C1CCC(Nc2nnnn2C2CCCCC2)CC1 ?
HSF1 inhib: -59*; CHT allo act: inactive; CHT block: inactive; PHOSPHO1 inh: 9; HSF1 activator: -65

What do the screens show for `Cc1cc2c(SCC(=O)NCC3CCCO3)ncnc2s1` (stereo not given)?
HSF1 inhib: -4; Lipid droplet: -3; PHOSPHO1 inh: -14; HSF1 activator: -2

What do the screens show for `COC(=O)CNc1c(-c2ccccc2)nc2ccc(Br)cn12`?
HSF1 inhib: 17; Lipid droplet: 0; CHT allo act: inactive; CHT block: inactive; PHOSPHO1 inh: 18; HSF1 activator: 51*

What do the screens show for `COc1ccc(S(=O)(=O)N2CCCOC2CNC(=O)C(=O)NCc2cccnc2)cc1` (stereo not given)?
HSF1 inhib: -1; Lipid droplet: -22; CHT allo act: inactive; CHT block: inactive; PHOSPHO1 inh: 14; HSF1 activator: 5

Results for Cc1ccc(C(C)NC(=S)NCc2ccc(F)cc2)c(C)c1 (stereo not given) ?
HSF1 inhib: 5; Lipid droplet: -16; CHT allo act: inactive; CHT block: inactive; PHOSPHO1 inh: 19; HSF1 activator: 9

What do the screens show for `CC1CCc2c(sc(NC(=O)c3cccs3)c2C(=O)O)C1` (stereo not given)?
HSF1 inhib: 0; Lipid droplet: -1; CHT allo act: inactive; CHT block: inactive; PHOSPHO1 inh: 6; HSF1 activator: 16

How did O=C(c1ccc(CS(=O)(=O)c2ccc(Br)cc2)o1)N1CCN(c2ncccn2)CC1 do in these assays?
HSF1 inhib: -1; CHT allo act: inactive; CHT block: inactive; PHOSPHO1 inh: 15; HSF1 activator: -2

What do the screens show for `C=CCn1c(SCc2c(C)noc2C)nc2cc(C(=O)O)ccc2c1=O`?
HSF1 inhib: -6; CHT allo act: inactive; CHT block: inactive; HSF1 activator: -2

Results for Cc1ccc(-c2csc(NC(=O)c3ccc([N+](=O)[O-])o3)n2)cc1 ?
HSF1 inhib: 38; Lipid droplet: -10; CHT allo act: inactive; CHT block: inactive; PHOSPHO1 inh: -18; HSF1 activator: 65*
